Test results published in ChEMBL document CHEMBL1152659, “Removal of the 20-methyl group from 2-methylene-19-nor-(20S)-1alpha,25-dihydroxyvitamin D(3) (2MD) selectively eliminates bone calcium mobilization activity” (Bioorg Med Chem, 2009).

Legend:
Rattus norvegicus [1] = test: Effect on bone calcium mobilization in weanling Sprague-Dawley rat assessed as serum calcium level at 780 pmol/day, ip administered for 4 consecutive days measured 24 hrs after last dose; type: functional
Summary of the method: (§1)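 Male weanling rats fed 0.47% Ca + AEK oil for 1 wk, then 0.02% Ca for 3 wk, then 0.47% Ca for 1 wk, then 0.02% Ca for 2 wk. Dosing during the final low-Ca week: four i.p. doses about 24 h apart. Serum Ca measured on blood from severed neck 24 h after the last dose; statistics applied.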

Rattus norvegicus [2] = test: Effect on bone calcium mobilization in weanling Sprague-Dawley rat assessed as serum calcium level at 2340 pmol/day, ip administered for 4 consecutive days measured 24 hrs after last dose; type: functional; summary of the method: as §1
Rattus norvegicus [3] = test: Effect on bone calcium mobilization in weanling Sprague-Dawley rat assessed as serum calcium level at 87 pmol/day, ip administered for 4 consecutive days measured 24 hrs after last dose; type: functional; summary of the method: as §1
Rattus norvegicus [4] = test: Effect on bone calcium mobilization in weanling Sprague-Dawley rat assessed as serum calcium level at 260 pmol/day, ip administered for 4 consecutive days measured 24 hrs after last dose; type: functional; summary of the method: as §1
HL-60 [5] = test: Ratio of compound ED50 to [3H]1-alpha,25-(OH)2D3 ED50 for induction of differentiation of human HL60 promyelocytes into monocytes after 4 days by NBT reduction assay; type: functional
Rattus norvegicus [6] = test: Effect on intestinal calcium transport in weanling Sprague-Dawley rat assessed as ratio of serosal to mucosal calcium level at 7020 pmol/day, ip administered for 4 consecutive days measured 24 hrs after last dose by everted gut sac method; type: functional
Summary of the method: (§2)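 Same rats and regimen: low/normal Ca diet cycling, then four i.p. doses about 24 h apart during the final 0.02% Ca week. First 10 cm of intestine taken 24 h after the last dose; Ca transport measured by everted gut sac.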

Rattus norvegicus [7] = test: Effect on intestinal calcium transport in weanling Sprague-Dawley rat assessed as ratio of serosal to mucosal calcium level at 780 pmol/day, ip administered for 4 consecutive days measured 24 hrs after last dose by everted gut sac method; type: functional; summary of the method: as §2
[8] = biological target: T1, Vitamin D3 receptor (Rattus norvegicus) (UniProt P13053); test: Ratio of compound EC50 to [3H]1-alpha,25-(OH)2D3 EC50 for VDR in rat osteosarcoma cells by 24-hydroxylase gene transcriptional activation assay; type: cell-based
T1 sequence (whole entry): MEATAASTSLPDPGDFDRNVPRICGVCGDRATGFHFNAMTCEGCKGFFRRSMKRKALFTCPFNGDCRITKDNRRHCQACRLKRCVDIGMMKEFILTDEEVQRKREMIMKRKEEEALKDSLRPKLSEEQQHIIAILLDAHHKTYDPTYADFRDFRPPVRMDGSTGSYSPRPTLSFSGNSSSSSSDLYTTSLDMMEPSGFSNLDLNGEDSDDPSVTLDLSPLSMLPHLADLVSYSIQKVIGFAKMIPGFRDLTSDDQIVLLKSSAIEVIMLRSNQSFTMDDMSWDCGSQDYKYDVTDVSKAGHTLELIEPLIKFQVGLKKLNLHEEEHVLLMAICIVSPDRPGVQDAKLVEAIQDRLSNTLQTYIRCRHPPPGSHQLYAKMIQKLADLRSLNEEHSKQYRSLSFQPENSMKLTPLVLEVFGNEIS
Summary of the method: (§3)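 Rat osteosarcoma cells stably transfected with a 24-hydroxylase gene reporter plasmid; luciferase read-out. EC50 from dose–response curves = concentration raising luciferase activity by 50%. Ratio = average of analog EC50 over 1α,25-(OH)2D3 EC50. Duplicates on at least two separate occasions.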

HL-60 [9] = test: Induction of differentiation of human HL60 promyelocytes into monocytes after 4 days by NBT reduction assay; type: functional, cell-based; details: HL-60, 96 h
Vitamin D3 receptor [10] = biological target: T2, Vitamin D3 receptor (Rattus norvegicus, UniProt P13053); test: Activity at VDR in rat osteosarcoma cells assessed as induction of 24-hydroxylase reporter gene transcription by luciferase reporter gene assay; type: cell-based; summary of the method: as §3
T2 sequence (P13053 whole entry): T1 sequence (whole entry)

Vitamin D3 receptor [11] = biological target: T2, Vitamin D3 receptor; test: Displacement of radiolabeled 1-alpha,25-(OH)2D3 from rat recombinant full length VDR
Rattus norvegicus [12] = test: Effect on bone calcium mobilization in weanling Sprague-Dawley rat assessed as serum calcium level at 7020 pmol/day, ip administered for 4 consecutive days measured 24 hrs after last dose; type: functional; summary of the method: as §1
Rattus norvegicus [13] = test: Effect on intestinal calcium transport in weanling Sprague-Dawley rat assessed as ratio of serosal to mucosal calcium level at 87 pmol/day, ip administered for 4 consecutive days measured 24 hrs after last dose by everted gut sac method; type: functional; summary of the method: as §2
Rattus norvegicus [14] = test: Effect on intestinal calcium transport in weanling Sprague-Dawley rat assessed as ratio of serosal to mucosal calcium level at 260 pmol/day, ip administered for 4 consecutive days measured 24 hrs after last dose by everted gut sac method; type: functional; summary of the method: as §2
[15] = biological target: T1, Vitamin D3 receptor (Rattus norvegicus); test: Ratio of compound Ki to [3H]1-alpha,25-(OH)2D3 Ki for rat recombinant full length VDR
Rattus norvegicus [16] = test: Effect on intestinal calcium transport in weanling Sprague-Dawley rat assessed as ratio of serosal to mucosal calcium level at 2340 pmol/day, ip administered for 4 consecutive days measured 24 hrs after last dose by everted gut sac method; type: functional; summary of the method: as §2

| SMILES | Activity (Rattus norvegicus [1]) | Activity (Rattus norvegicus [2]) | Activity (Rattus norvegicus [3]) | Activity (Rattus norvegicus [4]) | Ratio ED50 (HL-60 [5]) | Ratio (Rattus norvegicus [6]) | Ratio (Rattus norvegicus [7]) | Ratio EC50 [8] | EC50 (HL-60 [9]) | EC50 (Vitamin D3 receptor [10]) | Ki (Vitamin D3 receptor [11]) | Activity (Rattus norvegicus [12]) | Ratio (Rattus norvegicus [13]) | Ratio (Rattus norvegicus [14]) | Ratio Ki [15] | Ratio (Rattus norvegicus [16]) |
| --- | --- | --- | --- | --- | --- | --- | --- | --- | --- | --- | --- | --- | --- | --- | --- | --- |
| C=C1/C(=C\C=C2/CCC[C@]3(C)[C@@H]([C@H](C)CCCC(C)(C)O)CC[C@@H]23)C[C@@H](O)C[C@@H]1O [CALCITRIOL] | 5.3 mg/dL | 6.9 mg/dL | 4.6 mg/dL | 5 mg/dL | – | – | – | – | – | – | – | – | – | – | – | – |
| C=C1[C@H](O)CC(=C/C=C2\CCC[C@]3(C)[C@@H](CCCCC(C)(C)O)CC[C@@H]23)C[C@H]1O | 4.9 mg/dL | 5.3 mg/dL | 4.3 mg/dL | 4.6 mg/dL | 0.35 | 7.8 | 10.2 | 0.67 | 0.2 nM | 0.2 nM | 0.2 nM | 5.1 mg/dL | 5.6 | 7.4 | 2 | 8.8 |
| C=C1[C@H](O)CC(=C/C=C2\CCC[C@@H]3[C@@H]([C@@H](C)CCCC(C)(C)O)CC[C@@H]23)C[C@H]1O | 6.6 mg/dL | 7.8 mg/dL | – | 5.7 | 0.2 | 14.5 | 10 | 0.07 | 0.4 nM | 0.02 nM | 0.02 nM | 8.7 mg/dL | – | 8.4 | 0.2 | 8.5 |
| C=C1[C@H](O)CC(=C/C=C2\CCC[C@]3(C)[C@@H]([C@@H](C)CCCC(C)(C)O)CC[C@@H]23)C[C@H]1O [DP001] | 11.1 mg/dL | – | 8.4 mg/dL | 9.3 mg/dL | – | – | 10.9 | – | – | – | – | – | 12.3 | 11.4 | – | – |
| C=C1[C@H](O)CC(=C/C=C2\CCC[C@@H]3[C@@H](CCCCC(C)(C)O)CC[C@@H]23)C[C@H]1O | – | 6.1 mg/dL | 4 mg/dL | 4.3 mg/dL | 0.15 | 11.4 | – | 0.2 | 0.3 nM | 0.06 nM | 0.1 nM | 6.5 mg/dL | 7.2 | 2.3 | 1 | 7.5 |
